{
  "source": "ChEMBL document CHEMBL1133896",
  "about": "“Structure-activity study and analgesic efficacy of amino acid derivatives as N-type calcium channel blockers” (Bioorg Med Chem Lett, 2001)",
  "key": {"[1]": {"molecular_target": "T1, Voltage-dependent N-type calcium channel subunit alpha-1B (Homo sapiens, UniProt Q00975)", "experiment": "In vitro inhibition against N-type calcium influx in IMR-32 cells", "type": "functional, cell-based"}, "[2]": {"experiment": "Selectivity ratio between the L-type to N-type calcium influx", "type": "functional"}, "[3]": {"experiment": "In vitro inhibition against L-type calcium influx in mouse pituitary tumor derived cells (AtT-20)", "type": "functional", "conditions": "AtT20"}, "[4]": {"molecular_target": "T1, Voltage-dependent N-type calcium channel subunit alpha-1B", "experiment": "In vitro inhibition of N-type calcium channel current in IMR-32 cells at 10 uM", "type": "functional"}, "Rattus norvegicus [5]": {"test_system": "Rattus norvegicus", "experiment": "In vivo analgesic efficacy in the rat formalin induced pain model at 3 nmol/rat intrathecal dose", "type": "functional", "how_it_was_run": "(§1)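 Rat formalin test. The read-out was paw flinching during the persistent nociceptive phase, expressed as % inhibition, n=3. Blood pressure and neurological behavior were also observed.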"}, "Rattus norvegicus [6]": {"test_system": "Rattus norvegicus", "experiment": "In vivo analgesic efficacy in rat formalin induced pain model at 100 mg/kg peroral dose", "type": "functional", "conditions": "route oral", "how_it_was_run": "as §1"}},
  "data": [
    {"smiles": "COc1ccc(COC(=O)[C@@H](CC(=O)OC2CCCC2)NC(=O)OC(C)(C)C)cc1", "values": [
      {"measurement": "IC50", "setting": "[1]", "value": 2, "unit": "µM"},
      {"measurement": "Selectivity ratio", "setting": "[2]", "value": 1.5},
      {"measurement": "IC50", "setting": "[3]", "value": 2.9, "unit": "µM"}
    ]},
    {"smiles": "COc1ccc(COC(=O)[C@H](CC(=O)OC2CCCC2)NC(=O)OC(C)(C)C)cc1", "values": [
      {"measurement": "IC50", "setting": "[1]", "value": 3.4, "unit": "µM"},
      {"measurement": "Selectivity ratio", "setting": "[2]", "value": 4.4},
      {"measurement": "IC50", "setting": "[3]", "value": 15, "unit": "µM"},
      {"measurement": "inhibition", "setting": "[4]", "value": 34, "unit": "%"},
      {"measurement": "Inhibition", "setting": "Rattus norvegicus [5]", "value": 31, "unit": "%"}
    ]},
    {"smiles": "COc1ccc(COC(=O)[C@H](COC(=O)C2CCCCC2)NC(=O)OC(C)(C)C)cc1", "values": [
      {"measurement": "IC50", "setting": "[1]", "value": 1.6, "unit": "µM"},
      {"measurement": "Selectivity ratio", "setting": "[2]", "value": 6.3},
      {"measurement": "IC50", "setting": "[3]", "value": 10, "unit": "µM"}
    ]},
    {"smiles": "COC(=O)C[C@H](NC(=O)OC(C)(C)C)C(=O)OCc1ccc(OC)cc1", "values": [
      {"measurement": "IC50", "setting": "[1]", "value": 26, "unit": "µM"},
      {"measurement": "Selectivity ratio", "setting": "[2]", "value": 0.5},
      {"measurement": "IC50", "setting": "[3]", "value": 14, "unit": "µM"}
    ]},
    {"smiles": "CC(C)(C)OC(=O)N[C@@H](CC(=O)OC1CCCC1)C(=O)OCc1ccc(Cl)cc1", "values": [
      {"measurement": "IC50", "setting": "[1]", "value": 3.3, "unit": "µM"},
      {"measurement": "Selectivity ratio", "setting": "[2]", "value": 4.8},
      {"measurement": "IC50", "setting": "[3]", "value": 16, "unit": "µM"}
    ]},
    {"smiles": "COc1ccc(CN(C)C(=O)[C@H](COCC2CCCCC2)NC(=O)OC(C)(C)C)cc1", "values": [
      {"measurement": "IC50", "setting": "[1]", "value": 1.8, "unit": "µM"},
      {"measurement": "Selectivity ratio", "setting": "[2]", "value": 0.8},
      {"measurement": "IC50", "setting": "[3]", "value": 1.4, "unit": "µM"}
    ]},
    {"smiles": "COc1ccc(CNC(=O)[C@H](COCC2CCCCC2)NC(=O)OC(C)(C)C)cc1", "values": [
      {"measurement": "IC50", "setting": "[1]", "value": 0.95, "unit": "µM"},
      {"measurement": "Selectivity ratio", "setting": "[2]", "value": 4},
      {"measurement": "IC50", "setting": "[3]", "value": 3.8, "unit": "µM"},
      {"measurement": "inhibition", "setting": "[4]", "value": 38, "unit": "%"},
      {"measurement": "Inhibition", "setting": "Rattus norvegicus [5]", "value": 35, "unit": "%"}
    ]},
    {"smiles": "COc1ccc(COC(=O)[C@H](CC(=O)OC2CCC2)NC(=O)OC(C)(C)C)cc1", "values": [
      {"measurement": "IC50", "setting": "[1]", "value": 15, "unit": "µM"},
      {"measurement": "Selectivity ratio", "setting": "[2]", "value": 1.9},
      {"measurement": "IC50", "setting": "[3]", "value": 28, "unit": "µM"}
    ]},
    {"smiles": "COc1ccc(COC(=O)[C@H](CC(=O)OC2CCCCC2)NC(=O)OC(C)(C)C)cc1", "values": [
      {"measurement": "IC50", "setting": "[1]", "value": 2.3, "unit": "µM"},
      {"measurement": "Selectivity ratio", "setting": "[2]", "value": 7},
      {"measurement": "IC50", "setting": "[3]", "value": 16, "unit": "µM"}
    ]},
    {"smiles": "COc1ccc(COC(=O)[C@H](COCC2CCCCC2)NC(=O)OC(C)(C)C)cc1", "values": [
      {"measurement": "IC50", "setting": "[1]", "value": 1.2, "unit": "µM"},
      {"measurement": "Selectivity ratio", "setting": "[2]", "value": 7},
      {"measurement": "IC50", "setting": "[3]", "value": 8.4, "unit": "µM"}
    ]},
    {"smiles": "COc1ccc(COC(=O)[C@H](CC(=O)OC2CCCCCC2)NC(=O)OC(C)(C)C)cc1", "values": [
      {"measurement": "IC50", "setting": "[1]", "value": 2.6, "unit": "µM"},
      {"measurement": "Selectivity ratio", "setting": "[2]", "value": 4.6},
      {"measurement": "IC50", "setting": "[3]", "value": 12, "unit": "µM"}
    ]},
    {"smiles": "COc1cccc(COC(=O)[C@H](CC(=O)OC2CCCC2)NC(=O)OC(C)(C)C)c1", "values": [
      {"measurement": "IC50", "setting": "[1]", "value": 3.8, "unit": "µM"},
      {"measurement": "Selectivity ratio", "setting": "[2]", "value": 3.2},
      {"measurement": "IC50", "setting": "[3]", "value": 12, "unit": "µM"}
    ]},
    {"smiles": "COc1ccc(CNC(=O)[C@H](CSCC2CCCC2)NC(=O)OC(C)(C)C)cc1", "values": [
      {"measurement": "IC50", "setting": "[1]", "value": 0.63, "unit": "µM"},
      {"measurement": "Selectivity ratio", "setting": "[2]", "value": 6.2},
      {"measurement": "IC50", "setting": "[3]", "value": 3.9, "unit": "µM"},
      {"measurement": "inhibition", "setting": "[4]", "value": 45, "unit": "%"},
      {"measurement": "Inhibition", "setting": "Rattus norvegicus [5]", "value": 47, "unit": "%"},
      {"measurement": "inhibition in vivo at 100 mg/kg", "setting": "Rattus norvegicus [6]", "value": 43, "unit": "%"}
    ]},
    {"smiles": "CC(C)(C)OC(=O)N[C@@H](CC(=O)OC1CCCC1)C(=O)OCc1ccc(Br)cc1", "values": [
      {"measurement": "IC50", "setting": "[1]", "value": 3.4, "unit": "µM"},
      {"measurement": "Selectivity ratio", "setting": "[2]", "value": 1.6},
      {"measurement": "IC50", "setting": "[3]", "value": 5.3, "unit": "µM"}
    ]},
    {"smiles": "COc1ccc(CNC(=O)[C@H](CSCC2CCCCC2)NC(=O)OC(C)(C)C)cc1", "values": [
      {"measurement": "IC50", "setting": "[1]", "value": 0.61, "unit": "µM"},
      {"measurement": "Selectivity ratio", "setting": "[2]", "value": 2.8},
      {"measurement": "IC50", "setting": "[3]", "value": 1.7, "unit": "µM"},
      {"measurement": "inhibition", "setting": "[4]", "value": 66, "unit": "%"},
      {"measurement": "Inhibition", "setting": "Rattus norvegicus [5]", "value": 36, "unit": "%"}
    ]},
    {"smiles": "COc1ccccc1COC(=O)[C@H](CC(=O)OC1CCCC1)NC(=O)OC(C)(C)C", "values": [
      {"measurement": "IC50", "setting": "[1]", "value": 5.4, "unit": "µM"},
      {"measurement": "Selectivity ratio", "setting": "[2]", "value": 2.8},
      {"measurement": "IC50", "setting": "[3]", "value": 15, "unit": "µM"}
    ]},
    {"smiles": "COc1ccc(CNC(=O)[C@H](CCOC2CCCCC2)NC(=O)OC(C)(C)C)cc1", "values": [
      {"measurement": "IC50", "setting": "[1]", "value": 4, "unit": "µM"},
      {"measurement": "Selectivity ratio", "setting": "[2]", "value": 3.3},
      {"measurement": "IC50", "setting": "[3]", "value": 13, "unit": "µM"}
    ]}
  ]
}
